From PubChem
Runt-SMMHC FRET = inhibitors of human RUNX1 Runt domain binding to CBFb-SMMHC; Cerulean-Runt/Venus-CBFb-SMMHC FRET ratio 530/480, 1 h; 0.74% of 220,000 active; inhibition, % at 20 µM; Q01196+Q13951;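 active = mean inhibition across duplicate retests at 20 µM reaching about 50%, limit read from the data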;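 note: 0% = DMSO wells and 100% = wells with excess untagged CBFb-SMMHC; inhibitors lower the FRET ratio by blocking Runt binding to CBFb-SMMHC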
RanGTP-Impb inh = disruptors of Ran-importin-beta complex formation – biochemical, FRET, CFP-Ran, YFP-importin-beta, homogeneous, primary screen. cell-free CFP-Ran/YFP-importin-beta FRET ratio. inhibition, % (concentration not given with the values). 1.1% of 300,000 active. AID 2216;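 active = more than half of the replicate wells show a fall in the fluorescence ratio signal beyond about 16%, limit read from the data, passing the limit was not always enough; inconclusive = exactly half of the replicate wells pass the set limit; inactive = fewer than half of replicates pass the limit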;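 note: 0% = DMSO wells and 100% = Ran loaded with GDP instead of GTP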
Hck-Nef inh = human Hck-Nef kinase inhibition; Recombinant Hck-YEEI plus Nef, Z-Lyte FRET kinase assay; inhibition, % at 20 µM; 0.68% of 220,000 active; AID 463187;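 active = Hck-Nef kinase inhibition above about 50%, limit read from the data; inactive = inhibition below that limit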;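 note: 0% = DMSO with Hck plus Nef and 100% = Hck alone without Nef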
Target sequence (P08631 whole entry, looked up): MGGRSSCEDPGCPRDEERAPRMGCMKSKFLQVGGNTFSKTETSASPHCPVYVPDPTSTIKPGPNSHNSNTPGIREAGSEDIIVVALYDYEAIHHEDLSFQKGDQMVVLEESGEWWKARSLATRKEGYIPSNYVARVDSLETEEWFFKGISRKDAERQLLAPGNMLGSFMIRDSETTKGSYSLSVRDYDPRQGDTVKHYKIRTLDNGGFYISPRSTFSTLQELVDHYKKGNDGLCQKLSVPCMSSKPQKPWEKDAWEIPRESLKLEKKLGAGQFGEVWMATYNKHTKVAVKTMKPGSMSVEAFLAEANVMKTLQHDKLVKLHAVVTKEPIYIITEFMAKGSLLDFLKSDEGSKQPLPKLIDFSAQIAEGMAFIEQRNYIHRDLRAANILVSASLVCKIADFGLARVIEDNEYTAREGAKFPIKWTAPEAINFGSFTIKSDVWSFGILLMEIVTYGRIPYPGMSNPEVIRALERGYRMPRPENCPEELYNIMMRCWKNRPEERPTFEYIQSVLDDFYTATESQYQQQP
Runt-CBFb FRET = Runt domain-CBFb interaction inhibition | Cerulean-Runt/Venus-CBFb FRET ratio 530/480, 1 h | inhibition, % at 20 µM | Q01196+Q13951 | 0.46% of 220,000 active;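 active = inhibition over about 50% at 20 µM in the single-dose screen, limit read from the data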;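 note: 0% = DMSO wells and 100% = excess unlabeled CBFb competitor control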
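Measured by: fluorescence energy transfer, 422 nm excitation, 530/480 nm emission; Assay system: Cerulean-Runt domain; Medium: Tris pH 7.5 buffer with BSA; Measure: loss of energy transfer signal; Controls: 5 µM unlabeled CBFb as full-inhibition high control; Incubation: protein complex preformed 1 h, compound exposure 1 h, room temperature, dark.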
CaV13 ICDI inh = Disruptors of the CACNA1D IQ motif to Ca2+-dependent inactivation inhibitor domain association, primary screening, Förster resonance energy transfer in intact living …. 0.098% of 340,000 active. AID 743397. inhibition, % at 12.3 µM. HEK cells, CFP/YFP FRET ICDI-IQ, plate reader, 10 min; percent FRET-ratio fall versus neutral wells;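 active = mean replicate inhibition of at least 30% and at least 1% of replicates passing that level; inconclusive = only one of the two criteria is met; inactive = neither criterion is met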;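 note: 0% = median of the neutral control wells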
RUNX1 CBFb TR = Runt-CBFb binding inhibition | inhibition, % at 20 µM | 20% of 480 active | TR-FRET RUNX1 Runt domain-CBFb binding | shares compounds with Runt-CBFb FRET; in the data active = inhibition above about 40%
YIC FRET counter = counter-screen YIC FRET for RanGTP-importin-beta inhibitors | 40% of 1,000 active | Purified YIC probe, intramolecular FRET ratio YFP/CFP | IC50, µM | shares compounds with RanGTP-Impb inh;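 active = fitted half-maximal inhibitory concentration no more than tenfold above the top dose tested; inconclusive = flat fit with 30 to 70% activity, or poor fit; inactive = half-maximal concentration beyond tenfold above the top dose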
Hck Nef conf = confirmation of Hck-Nef kinase inhibitors; shares compounds with Hck-Nef inh; Recombinant Hck-YEEI:Nef, Z-Lyte FRET kinase assay; calls only at 10 µM; 28% of 1,300 active; AID 463188;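 active = average inhibition of at least 50%, with Z-scores no higher than 3 in both the phospho-tyrosine peptide and fluorescence counterscreens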
Active calls of the source: *; i = inactive; ? = inconclusive; . = not tested or not shown. Rows were chosen to be rich in hits. Some 1.5% of all compounds tested hit in one or more screens of this group.

SMILES	Runt-SMMHC FRET	RanGTP-Impb inh	Hck-Nef inh	Runt-CBFb FRET	CaV13 ICDI inh	RUNX1 CBFb TR	YIC FRET counter	others
COc1cccc(C2C(C(=O)Nc3nc4ccccc4s3)=C(C)NC3=C2C(=O)CC(C)(C)C3)c1OC (stereo unspecified)	82*	69*	57*	54*	-2	6	.
CC1(C)CC2(CCO1)C(Nc1ccccc1)=NC(=S)N2CC(N)=O (stereo unspecified)	-2	-1	-1	0	-5	.	.
CCOC(=O)c1c(C)[nH]c(C(=O)CSc2nc(C)cc(C)n2)c1C	-1	0	-16	1	-6	.	.
Cc1ccc(N2C(=O)C(Cl)=C(N3CCOCC3)C2=O)cc1Cl	54*	0	33	65*	-7	20	.
COc1cc(/C=N/NC(=O)c2cc(-c3c(C)nn(-c4ccccc4)c3C)n[nH]2)ccc1O	-1	3	43	-6	-4	.	.
COCCN1C=C(C(=O)OC)C(c2cc(Br)c(OC)c(OC)c2)C(C(=O)OC)=C1	142*	20*	68*	73*	.	39	31*
CC1=C(/C=C/C(C)=C/C=C/C(C)=C/C(=O)O)C(C)(C)CCC1	1	-4	1	-1	-5	.	.
COC(=O)C1=CN(Cc2ccccc2)C=C(C(=O)OC)C1c1ccc(OC)c(OC)c1	.	3	.	.	-2	.	.
CCOc1ccc(NC(=O)NCCCSC2CCCCC2)cc1	0	-2	0	-2	-3	.	.
CCOc1ccc(Nc2c3ccccc3nc3ccccc23)cc1	3	54*	-2	60*	18	41*	>50
C[C@H](CO)N1C[C@H](C)[C@@H](CN(C)CC2CCCCC2)Oc2ccc(NC(=O)CCN3CCOCC3)cc2C1=O	.	.	.	.	-5	.	.
CN(C)CCCNC(=S)N(CCCO)Cc1cc2cc3c(cc2[nH]c1=O)OCO3	.	3	.	.	-2	.	.
Cc1nc2c(C)cccn2c(=O)c1NC(=O)c1cccs1	.	4	.	.	-6	.	.
CCCCn1c(NC(=O)c2ccc(Br)o2)c(S(=O)(=O)c2ccccc2)c2nc3ccccc3nc21	136*	25*	84*	64*	-7	2	4.9*
CCCCCCn1ccc(=N)cc1	2	-3	0	2	-6	.	.
COc1ccc(/C=N/Nc2cc(C)nc(-n3nc(C)cc3C)n2)cc1	2	-3	-1	-4	-17	.	.
COc1c(O)ccc(/C=C(\C#N)c2nc3ccccc3[nH]2)c1[N+](=O)[O-]	100*	20*	50*	74*	-13	0	.	Hck Nef conf=i
CCc1c(C)c2cc(Cl)c(O)c(CN3CCCCC3)c2oc1=O	156*	22*	118*	85*	-3	-6	26*
COc1ccc(C(=O)Nc2ccc(S(=O)(=O)Nc3onc(C)c3C)cc2)cc1	-7	27*	1	-1	-5	.	>50
CNC(=O)/C(C#N)=C/c1c(N2CCN(c3ccc(OC)cc3)CC2)nc2c(C)cccn2c1=O	.	8	.	.	-19	.	.
CCOc1ccc(/C=C2\SC(=S)N(C(C(=O)O)c3ccccc3)C2=O)cc1OC (stereo unspecified)	-104	-23	28	-39	-47	.	.
Cc1ccc(C)c(S(=O)(=O)N2CCCC2CNC(=O)C(=O)NCCN2CCOCC2)c1 (stereo unspecified)	.	0	.	.	-5	.	.
Cc1sc2ncn(C(C)C(=O)OC3CCCCC3)c(=O)c2c1C (stereo unspecified)	-1	0	2	-2	-3	.	.
COc1ccc(C[C@H]2CN3C(=NC[C@@H]3C(C)C)N2CCNC(=O)CCC2CCCCC2)cc1	1	5	-7	0	-6	.	.
CCN1C2=C(C(=O)CCC2)C(c2ccc(O)c(Br)c2)C2=C1CCCC2=O	122*	35*	10	54*	-5	27	8.4*
SMILES	Runt-SMMHC FRET	RanGTP-Impb inh	Hck-Nef inh	Runt-CBFb FRET	CaV13 ICDI inh	RUNX1 CBFb TR	YIC FRET counter	others
Cc1cc(C)nc(Sc2ncnc(N)c2[N+](=O)[O-])n1	14	-1	8	58*	-4	23	.
CCOC(=O)CN1NC2(CCCC(C)C2)NC1=S (stereo unspecified)	32	?	1	51*	-4	10	.
Cc1ccccc1-n1c(=O)cc(N2CCC3(CC2)OCCO3)[nH]c1=O	1	33*	6	-1	-10	.	>50
CCOC(=O)c1c(NC(=O)Cc2ccccc2)sc2c1CCN(CC)C2	.	55*	.	.	-14	.	>50
Cc1ccccc1NC(=O)CN1C(=O)S/C(=C\c2cccn2-c2cccc(C(=O)O)c2)C1=O	2	3	9	4	.	.	.
CCOC(=O)c1sc2ccccc2c1OC(=O)c1ccc(C)cc1	-3	1	0	-4	.	.	.
COc1cc(OC)c(C2CC(=O)N3CN(c4ccccc4)CSC3=C2C#N)cc1OC (stereo unspecified)	111*	-149	-1	80*	-3	25	.
CCc1ccc(S(=O)(=O)Nc2ccc(-c3nc4cccnc4s3)cc2)s1	148*	40*	8	80*	-5	17	9.7*
CCOCCCNC(=O)/C(C#N)=C/c1cc(Br)c(O)c(Br)c1	116*	38*	21	68*	.	-20	15*
CC(=O)N1CCc2c(sc(NC(=O)c3ccc4c(c3)OCCO4)c2C#N)C1	90*	39*	0	65*	0	-246	52*
CCc1c(C)nc(SCC(=O)N2CCN(c3ccccc3OC)CC2)[nH]c1=O	1	2	25	-1	-5	.	.
CCCn1nc(NC(=O)C2CCCO2)c2cc3cccc(C)c3nc21 (stereo unspecified)	82*	68*	52*	62*	-2	24	.	Hck Nef conf=i
O=C(Cc1ccccc1)c1c[nH]c(C(=O)O)c1	0	.	15	2	-4	.	.
COC(=O)c1c(N)n(-c2cc(OC)cc(OC)c2)c2nc3ccccc3nc12	.	.	16	.	.	.	.
Cc1nn(C)c(Sc2ccccc2N)c1[N+](=O)[O-]	51	-1	27	55*	2	14	.
O=C(Oc1c(CN2CCOCC2)cc(Cl)c2cccnc12)c1ccccc1	4	15*	10	.	-7	.	>50
O=C(Cc1n[nH]c(=O)c2ccccc12)NCc1ccccn1	4	23*	0	1	.	.	>50
O=C1C=C(N2CCN(c3ccccn3)CC2)C(=O)c2c(O)ccc(O)c21	.	.	.	.	-6	.	.
C=CCn1c(N)c(C(=O)OCCC)c2nc3ccccc3nc21	119*	21*	36	69*	.	16	>50
